Results taken from ChEMBL document CHEMBL1949557, “Discovery of INCB3284, a Potent, Selective, and Orally Bioavailable hCCR2 Antagonist” (ACS Med Chem Lett, 2011).
Activity calls are given as the source filed them. The calls are words filed in the database; no cut-off is given here.

How the values were obtained:
[1] = test system: Liver; experiment: Metabolic stability in human liver S9 fraction assessed as glutathione adduct formation in presence of glutathione; assay type: ADME, subcellular
[2] = Oral bioavailability in dog at 30 mg/kg; assay type: ADME, organism-based, Canis lupus familiaris; details: in vivo
In short: (§1)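 Pharmacokinetics run in rats, dogs, cynomolgus monkeys and chimpanzees, with two animals per species for the iv arm and two per species for the oral arm. Parameters were derived per species and route: CL, Vss and T1/2 from iv dosing; Cmax, Tmax, AUC, T1/2 and F% from oral dosing. Values are reported as mean ± spread.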

[3] = Oral bioavailability in chimpanzee at 4 mg/kg; assay type: ADME, organism-based, Pan troglodytes; details: in vivo; in short: as §1
[4] = Half life in chimpanzee at 1 mg/kg, iv; assay type: ADME, organism-based, Pan troglodytes; parameters: dose 1 mg/kg, route intravenous; details: in vivo; in short: as §1
[5] = target: Cytochrome P450 2D6 (Homo sapiens, UniProt P10635); experiment: Inhibition of CYP2D6; assay type: ADME
Chain of Cytochrome P450 2D6 (P10635 whole entry): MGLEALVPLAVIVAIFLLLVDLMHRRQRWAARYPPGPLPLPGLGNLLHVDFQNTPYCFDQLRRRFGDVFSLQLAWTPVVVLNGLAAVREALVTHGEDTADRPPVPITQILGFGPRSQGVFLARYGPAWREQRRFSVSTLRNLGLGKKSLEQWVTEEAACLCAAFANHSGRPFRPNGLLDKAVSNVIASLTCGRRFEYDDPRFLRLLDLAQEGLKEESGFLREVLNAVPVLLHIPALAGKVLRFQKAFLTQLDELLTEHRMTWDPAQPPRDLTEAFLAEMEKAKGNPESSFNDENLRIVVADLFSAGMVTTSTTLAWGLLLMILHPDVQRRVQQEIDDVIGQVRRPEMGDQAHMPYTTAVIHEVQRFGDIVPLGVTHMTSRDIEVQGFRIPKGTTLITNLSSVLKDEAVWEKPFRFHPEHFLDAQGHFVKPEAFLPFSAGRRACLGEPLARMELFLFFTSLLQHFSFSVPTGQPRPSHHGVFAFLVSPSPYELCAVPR

[6] = Oral bioavailability in cynomolgus monkey at 30 mg/kg; assay type: ADME, organism-based, Macaca fascicularis; details: in vivo; in short: as §1
[7] = Tmax in cynomolgus monkey at 30 mg/kg, po; assay type: ADME, organism-based, Macaca fascicularis; parameters: dose 30 mg/kg, route oral; details: in vivo; in short: as §1
[8] = target: T1, Cytochrome P450 1A2 (Homo sapiens, UniProt P05177); experiment: Inhibition of CYP1A2; assay type: ADME
T1 sequence (P05177 whole entry): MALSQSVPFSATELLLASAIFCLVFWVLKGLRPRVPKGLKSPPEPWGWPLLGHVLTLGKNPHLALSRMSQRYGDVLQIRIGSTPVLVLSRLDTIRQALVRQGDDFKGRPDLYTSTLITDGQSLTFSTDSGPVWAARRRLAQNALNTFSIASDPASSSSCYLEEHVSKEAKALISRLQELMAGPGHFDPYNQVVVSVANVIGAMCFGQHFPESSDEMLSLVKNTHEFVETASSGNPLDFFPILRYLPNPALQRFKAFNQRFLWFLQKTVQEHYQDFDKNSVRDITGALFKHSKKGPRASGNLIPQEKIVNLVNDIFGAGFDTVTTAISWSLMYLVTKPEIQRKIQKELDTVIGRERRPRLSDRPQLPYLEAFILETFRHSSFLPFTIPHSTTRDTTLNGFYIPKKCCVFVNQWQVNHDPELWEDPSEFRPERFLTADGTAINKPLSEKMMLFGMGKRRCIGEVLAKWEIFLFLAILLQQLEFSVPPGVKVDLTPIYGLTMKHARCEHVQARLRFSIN

[9] = test system: Rattus norvegicus; experiment: Clearance in rat at 5 mg/kg, iv; assay type: ADME, organism-based; parameters: dose 5 mg/kg, route intravenous; details: in vivo; in short: as §1
[10] = Half life in chimpanzee at 4 mg/kg, po; assay type: ADME, organism-based, Pan troglodytes; parameters: dose 4 mg/kg, route oral; details: in vivo; in short: as §1
[11] = Half life in dog at 5 mg/kg, iv; assay type: ADME, organism-based, Canis lupus familiaris; parameters: dose 5 mg/kg, route intravenous; details: in vivo; in short: as §1
[12] = target: Cytochrome P450 2C19 (Homo sapiens, UniProt P33261); experiment: Inhibition of CYP2C19; assay type: ADME
Chain of Cytochrome P450 2C19 (P33261 whole entry): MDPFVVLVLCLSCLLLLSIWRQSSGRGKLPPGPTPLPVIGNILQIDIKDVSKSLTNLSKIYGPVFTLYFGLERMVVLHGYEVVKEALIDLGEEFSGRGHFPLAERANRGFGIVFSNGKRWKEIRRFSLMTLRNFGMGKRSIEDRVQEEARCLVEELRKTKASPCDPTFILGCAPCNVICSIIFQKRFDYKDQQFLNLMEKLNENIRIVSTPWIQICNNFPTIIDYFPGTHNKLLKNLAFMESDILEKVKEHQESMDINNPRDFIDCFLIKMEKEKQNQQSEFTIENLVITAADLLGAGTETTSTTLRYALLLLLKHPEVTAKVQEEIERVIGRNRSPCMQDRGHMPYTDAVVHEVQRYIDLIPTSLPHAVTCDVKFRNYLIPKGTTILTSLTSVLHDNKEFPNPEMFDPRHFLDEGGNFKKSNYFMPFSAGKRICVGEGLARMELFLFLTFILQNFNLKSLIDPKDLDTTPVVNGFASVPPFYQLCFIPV

[13] = Half life in dog at 30 mg/kg, po; assay type: ADME, organism-based, Canis lupus familiaris; parameters: dose 30 mg/kg, route oral; details: in vivo; in short: as §1
[14] = Cmax in rat at 10 mg/kg, po; assay type: ADME, organism-based; parameters: dose 10 mg/kg, route oral; details: in vivo; in short: as §1
[15] = target: Cytochrome P450 2C9 (Homo sapiens, UniProt P11712); experiment: Inhibition of CYP2C9; assay type: ADME
Chain of Cytochrome P450 2C9 (P11712 whole entry): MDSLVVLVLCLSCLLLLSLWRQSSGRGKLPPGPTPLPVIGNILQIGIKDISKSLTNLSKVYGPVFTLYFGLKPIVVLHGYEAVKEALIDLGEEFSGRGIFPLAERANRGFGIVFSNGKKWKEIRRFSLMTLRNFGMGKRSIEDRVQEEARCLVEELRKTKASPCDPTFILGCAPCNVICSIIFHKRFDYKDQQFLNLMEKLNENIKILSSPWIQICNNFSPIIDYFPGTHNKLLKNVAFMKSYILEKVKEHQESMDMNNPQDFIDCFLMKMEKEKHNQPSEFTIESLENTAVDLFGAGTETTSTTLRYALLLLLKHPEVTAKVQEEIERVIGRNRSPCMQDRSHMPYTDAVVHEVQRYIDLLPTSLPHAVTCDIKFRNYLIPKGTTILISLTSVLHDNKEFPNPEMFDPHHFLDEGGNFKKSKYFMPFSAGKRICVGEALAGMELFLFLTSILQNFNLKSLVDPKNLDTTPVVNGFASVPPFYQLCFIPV

[16] = target: T2, C-X-C chemokine receptor type 5 (Homo sapiens) (UniProt P32302); experiment: Inhibition of CXCR5 at 1 uM
T2 sequence (whole entry): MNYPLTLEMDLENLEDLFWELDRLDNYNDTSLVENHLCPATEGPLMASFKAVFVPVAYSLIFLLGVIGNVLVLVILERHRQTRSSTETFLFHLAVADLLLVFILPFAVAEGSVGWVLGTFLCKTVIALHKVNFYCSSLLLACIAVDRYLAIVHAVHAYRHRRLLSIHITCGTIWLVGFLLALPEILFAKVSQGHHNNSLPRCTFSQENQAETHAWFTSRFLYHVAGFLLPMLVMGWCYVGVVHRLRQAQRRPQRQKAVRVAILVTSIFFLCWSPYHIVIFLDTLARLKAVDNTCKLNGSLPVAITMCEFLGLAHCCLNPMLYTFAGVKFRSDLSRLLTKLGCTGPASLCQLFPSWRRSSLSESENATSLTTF
In short: (§2)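 Cerep selectivity panel of over 50 ion channels, transporters, chemokine receptors and other GPCRs. Single test concentration of 1 μM, scored for significant inhibition.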

[17] = Tmax in rat at 10 mg/kg, po; assay type: ADME, organism-based; parameters: dose 10 mg/kg, route oral; details: in vivo; in short: as §1
[18] = target: T3, C-C chemokine receptor type 2 (Homo sapiens, UniProt P41597); experiment: Displacement of [125I]MCP1 from CCR2 in human PBMC after 30 mins by gamma counter
T3 sequence (P41597 whole entry): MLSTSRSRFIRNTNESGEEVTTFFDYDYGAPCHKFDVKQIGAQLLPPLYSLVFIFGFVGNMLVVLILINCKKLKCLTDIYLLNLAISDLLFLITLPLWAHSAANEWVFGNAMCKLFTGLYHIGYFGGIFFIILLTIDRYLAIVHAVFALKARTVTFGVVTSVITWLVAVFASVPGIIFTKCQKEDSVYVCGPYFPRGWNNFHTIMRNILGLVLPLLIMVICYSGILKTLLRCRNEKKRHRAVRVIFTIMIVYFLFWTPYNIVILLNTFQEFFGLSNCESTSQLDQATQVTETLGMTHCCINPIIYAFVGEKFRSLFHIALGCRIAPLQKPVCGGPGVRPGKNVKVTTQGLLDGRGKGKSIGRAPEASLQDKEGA

[19] = Half life in human administered as qd; assay type: ADME, organism-based; details: in vivo
[20] = target: T4, C-C chemokine receptor type 3 (Homo sapiens) (UniProt P51677); experiment: Inhibition of CCR3 at 1 uM; in short: as §2
T4 sequence (whole entry): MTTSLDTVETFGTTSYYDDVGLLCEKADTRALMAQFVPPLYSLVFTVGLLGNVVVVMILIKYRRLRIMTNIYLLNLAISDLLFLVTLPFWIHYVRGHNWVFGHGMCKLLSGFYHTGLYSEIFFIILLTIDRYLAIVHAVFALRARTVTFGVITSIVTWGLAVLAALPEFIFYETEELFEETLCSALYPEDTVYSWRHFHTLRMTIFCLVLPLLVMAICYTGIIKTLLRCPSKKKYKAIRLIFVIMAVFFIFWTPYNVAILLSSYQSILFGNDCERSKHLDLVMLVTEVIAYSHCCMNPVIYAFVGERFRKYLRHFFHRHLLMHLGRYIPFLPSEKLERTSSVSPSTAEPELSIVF

[21] = test system: Rattus norvegicus; experiment: AUC in rat at 10 mg/kg, po; assay type: ADME, organism-based, Plasma; parameters: dose 10 mg/kg, route oral; details: in vivo; in short: as §1
[22] = Tmax in dog at 30 mg/kg, po; assay type: ADME, organism-based, Canis lupus familiaris; parameters: dose 30 mg/kg, route oral; details: in vivo; in short: as §1
[23] = Cmax in dog at 30 mg/kg, po; assay type: ADME, organism-based, Canis lupus familiaris; parameters: dose 30 mg/kg, route oral; details: in vivo; in short: as §1
[24] = Clearance in dog at 5 mg/kg, iv; assay type: ADME, organism-based, Canis lupus familiaris; parameters: dose 5 mg/kg, route intravenous; details: in vivo; in short: as §1
[25] = test system: Rattus norvegicus; experiment: Oral bioavailability in rat at 10 mg/kg; assay type: ADME, organism-based; details: in vivo; in short: as §1
[26] = Clearance in cynomolgus monkey at 5 mg/kg, iv; assay type: ADME, organism-based, Macaca fascicularis; parameters: dose 5 mg/kg, route intravenous; details: in vivo; in short: as §1
[27] = target: C-C chemokine receptor type 5 (Homo sapiens) (UniProt P51681); experiment: Inhibition of CCR5 at 1 uM; in short: as §2
Chain of C-C chemokine receptor type 5 (Homo sapiens) (P51681 whole entry, looked up): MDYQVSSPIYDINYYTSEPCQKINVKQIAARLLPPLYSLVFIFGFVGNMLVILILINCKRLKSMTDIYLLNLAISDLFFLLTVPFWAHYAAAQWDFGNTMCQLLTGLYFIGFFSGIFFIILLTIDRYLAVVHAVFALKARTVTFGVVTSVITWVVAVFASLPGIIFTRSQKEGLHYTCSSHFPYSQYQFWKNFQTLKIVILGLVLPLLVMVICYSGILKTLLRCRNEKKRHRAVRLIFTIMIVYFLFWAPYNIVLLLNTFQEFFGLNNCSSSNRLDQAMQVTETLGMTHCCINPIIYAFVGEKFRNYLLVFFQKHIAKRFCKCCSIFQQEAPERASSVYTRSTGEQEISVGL

[28] = AUC in chimpanzee at 4 mg/kg, po; assay type: ADME, organism-based, Pan troglodytes; parameters: dose 4 mg/kg, route oral; details: plasma; in short: as §1
[29] = Half life in rat at 10 mg/kg, po; assay type: ADME, organism-based; parameters: dose 10 mg/kg, route oral; details: in vivo; in short: as §1
[30] = target: T3, C-C chemokine receptor type 2; experiment: Inhibition of human CCR2-mediated intracellular calcium mobilization by cell based assay; assay type: functional
[31] = Fraction unbound in human serum at 1 to 10 uM; assay type: ADME, cell-free
In short: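 Serum protein binding measured in human serum at 1 and 10 μM test concentrations. Read-out is the free (unbound) fraction.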

[32] = Half life in rat at 5 mg/kg, iv; assay type: ADME, organism-based; parameters: dose 5 mg/kg, route intravenous; details: in vivo; in short: as §1
[33] = Induction of cytochrome P450 up to 10 uM by luminometric luciferase assay; assay type: ADME
[34] = Half life in cynomolgus monkey at 5 mg/kg, iv; assay type: ADME, organism-based, Macaca fascicularis; parameters: dose 5 mg/kg, route intravenous; details: in vivo; in short: as §1
[35] = Cmax in chimpanzee at 4 mg/kg, po; assay type: ADME, organism-based, Pan troglodytes; parameters: dose 4 mg/kg, route oral; details: in vivo; in short: as §1
[36] = AUC in cynomolgus monkey at 30 mg/kg, po; assay type: ADME, organism-based, Macaca fascicularis; parameters: dose 30 mg/kg, route oral; details: plasma; in short: as §1

Stability [1]: Stable | bioavailability [2]: 31% | bioavailability [3]: 23% | half-life [4]: 3.8 h | IC50 [5]: > 25 µM | bioavailability [6]: 13% | Tmax [7]: 1.5 h | IC50 [8]: > 25 µM | CL [9]: 56.7 mL/min/kg | half-life [10]: 5.3 h | half-life [11]: 3.5 h | IC50 [12]: > 25 µM | half-life [13]: 3.3 h | Cmax [14]: 573 nM | IC50 [15]: > 25 µM | inhibition [16]: inactive | Tmax [17]: 4 h | IC50 [18]: 0.0037 µM | half-life [19]: 15 h | inhibition [20]: inactive | AUC [21]: 3.657 µM·h | Tmax [22]: 1.5 h | Cmax [23]: 7810 nM | clearance [24]: 9.5 mL/min/kg | F [25]: 20% | clearance [26]: 13.7 mL/min/kg | inhibition [27]: inactive | AUC [28]: 4.94 µM·h | half-life [29]: 2.9 h | IC50 [30]: 0.006 µM | fraction unbound at up to 10 µM [31]: 0.58 | half-life [32]: 2.8 h | Activity [33]: Not Active | half-life [34]: 2.2 h | Cmax [35]: 1120 nM | AUC [36]: 9.08 µM·h
SMILES: COc1ccc([C@]2(O)CC[C@H](N3CC[C@@H](NC(=O)CNC(=O)c4cccc(C(F)(F)F)c4)C3)CC2)cn1.CS(=O)(=O)O
